These results are taken from ChEMBL document CHEMBL4304791, “DABMA: A Derivative of ABMA with Improved Broad-Spectrum Inhibitory Activity of Toxins and Viruses” (ACS Med Chem Lett, 2019).

By EC50 is commonly meant the concentration at which the effect is half-maximal.

The subject of experiment [1] is A549. Briefly: Cytoprotection activity against diphtheria toxin-induced cytotoxicity against human A549 cells assessed as effect on protein synthesis incubated for 20 hrs followed by replacement of [14c]-Leucine containing medium and measured after 4 hrs by liquid scintillation analysis. The experiment is classed as functional, cell-based. A digest of the protocol:
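A549 cells were incubated with compound and then challenged with increasing DT concentrations. DT cytotoxicity was read as protein synthesis inhibition. Data are mean of duplicate wells ± SD from one representative experiment (n = 3).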

Experiment [2] concerns PC-3. Put plainly: Cytoprotection activity in human PC3 cells assessed as inhibition of diphtheria induced toxicity incubated for 20 hrs followed by replacement of [14c]-Leucine containing medium and measured after 4 hrs by liquid scintillation analysis. The format is functional, cell-based.
Experiment [3] has as its system A549. Put plainly: Induction of lysosomal activation in human A549 cells at 30 uM incubated for 2 hrs by LysoTracker Red staining based confocal microscopic analysis. The format is functional, cell-based. A digest of the protocol: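 A549 cells were pretreated 2 h with compound (30 or 60 μM) or DMSO, then stained with LysoTracker Deep Red (50 nM, 30 min) plus Hoechst. Intensity was read from 3 × 3 fields per well (10,000 cells/well) by imaging reader; mean ± SEM, n = 4; confocal images.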

The subject of experiment [4] is Vero. Put plainly: Inhibition of TcdB-induced cytotoxicity against African green monkey Vero cells assessed as reversal of toxin-induced cell rounding after 4 hrs by inverted microscopic analysis. The experiment is classed as functional, cell-based. The conditions noted are these: Chlorocebus sabaeus. The method, boiled down: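 Vero cells were given compound (30 μM) or DMSO, then increasing doses of TcdB for 4 h or TcsL for 16 h. Cell rounding was imaged by inverted microscope. Rounded cells were counted and normalised to total Hoechst-counterstained cells (>100 cells per treatment).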

Experiment [5] concerns A549. Briefly: Inhibition of diphtheria induced toxicity in human A549 cells assessed as protection fold at 30 uM incubated for 20 hrs followed by replacement of [14c]-Leucine containing medium and measured after 4 hrs by liquid scintillation analysis relative to ABMA. The experiment is classed as functional. The method, boiled down:
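Single-concentration screen: 30 μM compound on A549 cells with increasing DT concentrations, read as protein synthesis inhibition. Protection fold was calculated with ABMA as the positive control.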

Experiment [6] concerns A549. Put plainly: Induction of morphological changes in human A549 cells assessed as change in golgi apparatus at 30 uM incubated for 24 hrs by cyto-painter dye based inverted microscopic method. The format is functional, cell-based.
Experiment [7] relates to A549. Put plainly: Induction of morphological changes in human A549 cells assessed as change in endoplasmic reticulum at 30 uM incubated for 24 hrs by cyto-painter dye based inverted microscopic method. The experiment is classed as functional, cell-based.
Experiment [8] concerns Vero. Put plainly: Selectivity index, ratio of CC50 for cytotoxicity against African green monkey Vero cells to EC50 for cytoprotective activity in TcsL-induced cytotoxicity in African green monkey Vero cells. More on the design: species or system Chlorocebus sabaeus.
The test system of experiment [9] is Vero. Put plainly: Selectivity index, ratio of CC50 for cytotoxicity against African green monkey Vero cells to EC50 for cytoprotective activity in TcdB-induced cytotoxicity in African green monkey Vero cells. More on the design: species or system Chlorocebus sabaeus.
The test system of experiment [10] is A549. Put plainly: Inhibition of diphtheria induced toxicity in human A549 cells assessed as protection factor at 15 uM incubated for 20 hrs in presence of bafilomycin A1 followed by replacement of [14c]-Leucine containing medium and measured after 4 hrs by liquid scintillation analysis relative to untreated control. The format is functional. A digest of the protocol: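 A549 cells were incubated with Baf A1 (0.15 nM), DABMA (15 μM), both, or DMSO vehicle before DT was added, with the compounds kept present throughout. Toxin protection was read as protein synthesis and expressed as protection factor.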

Molecules are shown by their SMILES. Calls of active or inactive are those of the source. No cut-off for these calls is given here.

As for `COc1ccc(Br)cc1CNC12CC3CC(C)(CC(C)(C3)C1)C2`, the EC50 was 25.7 µM in experiment [1] and 38.6 µM in experiment [4]. The outcome in [2] and in experiment [3] was Active. Besides, the “fold change (FC)” value is 18.5 in experiment [5] and 300 in [10]. Besides, the outcome in [6] and in experiment [7] was inactive. Also, the “Ratio CC50/EC50” value in experiment [8] was determined as 7.38; in [9], 6.34.
